# KDM4C inh: blocks human GASC-1 (KDM4C) demethylase activity; GST-KDM4C 2-372, H3K9me3 peptide, LANCE TR-FRET; inhibition, % at 12.5 µM; AID 720574; Q9H3R0; actives 0.15% (n = 96,000);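 active = mean replicate inhibition above about 25%, with at least 55% of replicates also reaching it, limit read from the data, passing the limit was not always enough; inconclusive = only one of those two conditions met; inactive = neither condition met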
# Target sequence (Q9H3R0 2-372 limits assumed): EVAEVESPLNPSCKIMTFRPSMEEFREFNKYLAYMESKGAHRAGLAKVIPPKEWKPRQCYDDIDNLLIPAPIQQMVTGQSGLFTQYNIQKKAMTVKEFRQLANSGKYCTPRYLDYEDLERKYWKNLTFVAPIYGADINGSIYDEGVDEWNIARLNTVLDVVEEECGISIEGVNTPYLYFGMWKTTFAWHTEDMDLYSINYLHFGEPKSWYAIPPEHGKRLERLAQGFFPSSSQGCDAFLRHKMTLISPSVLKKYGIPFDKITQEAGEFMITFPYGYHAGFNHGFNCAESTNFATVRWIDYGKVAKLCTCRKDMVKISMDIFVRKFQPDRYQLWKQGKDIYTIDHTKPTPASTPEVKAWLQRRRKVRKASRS
#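 System – N-terminal GST-fused human GASC-1 (KDM4C) fragment, residues 2-372 · Input – enzyme final amount 10 nM · Technique – LANCE TR-FRET, Eu antibody, ULight-streptavidin, EDTA, ex 340 nm, em 618/671 nm · Medium – HEPES buffer, pH 7.5, plus ascorbate · Incubation – enzyme reaction 30 min, then detection 60 min, both room temperature · Reagent – H3K9me3 peptide with Fe(II)/2OG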
# T cruzi growth-1: blocks T. cruzi growth in NIH3T3 culture. inhibition, % at 8.34 µM. actives 5.9% (n = 77,000). T. cruzi beta-gal in NIH3T3, GalScreen luminescence, 90 h. AID 624255;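 active = mean inhibition above about 93%, with at least 55% of replicates each passing it, limit read from the data, passing the limit was not always enough; inconclusive = only one of those two conditions holds; inactive = neither condition holds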
# IDH1 mut inh: inhibitors of human IDH1 R132H; IDH1 R132H reductase, diaphorase/resazurin fluorescence, 60 min; actives 0.18% (n = 70,000); inhibition, % at 10 µM; O75874; in the data active = inhibition above about 34%; inconclusive = no clear call, values can overlap the other calls; inactive = below about 11%;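 note: 0% = DMSO and 100% = no enzyme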
# Target sequence (O75874 whole entry R132H): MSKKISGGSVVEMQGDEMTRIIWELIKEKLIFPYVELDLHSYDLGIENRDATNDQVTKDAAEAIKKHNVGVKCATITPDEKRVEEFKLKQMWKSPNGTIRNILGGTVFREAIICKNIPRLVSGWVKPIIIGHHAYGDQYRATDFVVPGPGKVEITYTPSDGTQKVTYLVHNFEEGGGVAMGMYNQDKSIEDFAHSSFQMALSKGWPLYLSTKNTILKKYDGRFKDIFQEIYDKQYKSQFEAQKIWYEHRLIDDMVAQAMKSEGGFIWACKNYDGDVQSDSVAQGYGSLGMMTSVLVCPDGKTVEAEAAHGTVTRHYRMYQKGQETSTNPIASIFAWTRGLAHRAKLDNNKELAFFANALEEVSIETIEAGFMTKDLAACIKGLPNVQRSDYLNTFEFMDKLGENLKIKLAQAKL
# T cruzi growth-2: Trypanosoma cruzi proliferation inhibition. shares compounds with T cruzi growth-1. T. cruzi beta-gal in NIH3T3, GalScreen luminescence, 90 h. inhibition, % at 8.35 µM. actives 72% (n = 5,600);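 active = mean replicate inhibition above about 95% and at least 55% of replicates individually reaching it, limit read from the data; inconclusive = only one of the two criteria is met; inactive = neither criterion is met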
# T cruzi growth-3: inhibitors of T. cruzi proliferation; shares compounds with T cruzi growth-1; T. cruzi beta-gal in NIH3T3, GalScreen luminescence, 90 h; inhibition, % at 2.09 µM; actives 21% (n = 5,600); AID 651740;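 active = mean inhibition above about 95%, with at least 55% of replicates also reaching it, limit read from the data; inconclusive = meets just one of the two conditions; inactive = meets neither condition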;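 note: plate controls were neutral control median for no effect and positive control median for full effect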
# NIH3T3 tox: kills mouse NIH/3T3 fibroblasts | shares compounds with T cruzi growth-1 | NIH/3T3 viability, CellTiter-Glo ATP luminescence, 90 h | AID 651742 | actives 14% (n = 5,600) | cytotoxicity (signal decrease), % at 8.35 µM;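 active = mean signal decrease across replicates above about 35% based on untreated-well scatter, with enough replicates individually passing, limit read from the data; inconclusive = no rule stated though some were filed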;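 note: 0% = median of neutral control wells and 100% = median of positive control wells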
# 3T3 cytotox 2: NIH/3T3 (mouse) viability loss; NIH/3T3 viability, CellTiter-Glo ATP luminescence, 90 h; shares compounds with T cruzi growth-1; actives 56% (n = 5,600); inhibition, % at 24.9 µM;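 active = mean loss of cell viability signal at or above a set limit, and enough replicates individually reaching it; inconclusive = meets only the mean limit or only the replicate share; inactive = meets neither condition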;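 note: 0% = median of neutral control wells and 100% = median of positive control wells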
# * hit, by the source's call; ? = inconclusive; nt = not tested or not shown. Only a selection was taken, and hits are over-represented in it overall.
SMILES,KDM4C inh,T cruzi growth-1,IDH1 mut inh,T cruzi growth-2,T cruzi growth-3,NIH3T3 tox,3T3 cytotox 2
C[C@H](CO)N1C[C@H](C)[C@@H](CN(C)Cc2ccccc2)Oc2ccc(NC(=O)c3ccncc3)cc2CC1=O,-0.1,67.8,2.6,nt,nt,nt,nt
CSc1cccc(NC(=O)CN(c2ccc(F)c(Cl)c2)S(C)(=O)=O)c1,nt,nt,-0.2,nt,nt,nt,nt
C[C@@H]1CN([C@@H](C)CO)C(=O)c2cccc(NC(=O)CCCCCC(=O)Nc3ccccc3N)c2O[C@@H]1CN(C)S(=O)(=O)c1ccccc1,0.4,nt,nt,nt,nt,nt,nt
Cc1ccc2c(c1)c(-c1ccccc1)c(-c1ccccc1)n2CC(O)CN1CCN(CCO)CC1 (centres undefined),nt,nt,-0.8,nt,nt,nt,nt
C/C=C/c1ccc([C@H]2[C@@H](CO)N3CCCCN(S(=O)(=O)c4ccccc4)C[C@@H]23)cc1,-0.3,101.5*,nt,99.9*,-16.1,4.3,2.4
COc1ccc(C#Cc2cnc3c(c2)C(=O)N([C@H](C)CO)C[C@@H](C)[C@H](CN(C)C)O3)cc1,-1.5,43.8,-0.2,nt,nt,nt,nt
CCS(=O)(=O)N1CCCCN2[C@H](CO)[C@H](c3ccc(-c4ccccc4F)cc3)[C@@H]2C1,-1.2,95.8*,nt,79.8,21.5,18.1,4.8
C[C@@H]1CN([C@H](C)CO)C(=O)c2cc(NC(=O)Cc3ccccc3)ccc2O[C@@H](C)CCCCO[C@H]1CN(C)C(=O)Nc1cccc2ccccc12,-0.2,73.2,0.2,nt,nt,nt,nt
CCCC#Cc1ccc2c(c1)O[C@H](CN(C)C(=O)C1CCCCC1)[C@@H](C)CN([C@@H](C)CO)S2(=O)=O,-0.1,94.7*,4.3,88.1,99.9*,-25.2,104.2*
Cc1ccc(CC(CC(=O)O)C(=O)Nc2ccccc2I)cc1 (centres undefined),nt,nt,-0.1,nt,nt,nt,nt
O=C(Nc1cc(F)ccc1F)N1CCCCN2[C@H](CO)[C@H](c3ccc(-c4cncnc4)cc3)[C@@H]2C1,-2.6,115.0*,nt,54.0,30.8,23.3,18.9
OC[C@@H]1[C@H](c2ccc(-c3ccc(F)cc3)cc2)[C@H]2CN(CCC(F)(F)F)CCCCN12,0.7,75.1,nt,nt,nt,nt,nt
CC(C)C(NS(=O)(=O)c1ccc(F)c(Cl)c1)C(=O)O (centres undefined),nt,nt,-0.1,nt,nt,nt,nt
C[C@@H]1CCCCO[C@H](CN(C)S(=O)(=O)c2ccc(Cl)cc2)[C@H](C)CN([C@H](C)CO)C(=O)c2cc(NC(=O)CCC(F)(F)F)ccc2O1,0.0,98.6*,nt,106.3*,33.6,14.2,29.6*
CC(C)CC#Cc1ccc2c(c1)O[C@@H](CN(C)Cc1cccnc1)[C@@H](C)CN([C@@H](C)CO)S2(=O)=O,-0.7,107.6*,10.1,108.3*,90.5,29.9,107.0*
Cc1ccc(/C=N/NC(=O)CCCCC(=O)NO)o1,nt,nt,0.4,nt,nt,nt,nt
CN(CC(=O)Nc1cccnc1)S(=O)(=O)c1ccc2ccccc2c1,nt,nt,-0.2,nt,nt,nt,nt
C[C@@H]1CN([C@@H](C)CO)C(=O)Cc2cc(NC(=O)CCCCCC(=O)Nc3ccccc3N)ccc2O[C@@H]1CN(C)C(=O)Nc1ccc2c(c1)OCO2,-1.2,33.4,nt,nt,nt,nt,nt
CCCN(C)C[C@@H]1Oc2cc(C#Cc3ccccc3)ccc2S(=O)(=O)N([C@H](C)CO)C[C@@H]1C,-3.2,43.9,0.7,nt,nt,nt,nt
C[C@@H]1CCCCO[C@H](CN(C)S(=O)(=O)c2ccc(F)cc2)[C@H](C)CN([C@@H](C)CO)C(=O)c2cc(NC(=O)Nc3ccc4c(c3)OCO4)ccc2O1,-1.9,100.1*,nt,102.2*,72.3,-18.3,12.3
O=C(C[C@@H]1CC[C@H]2[C@@H](COC[C@@H](O)CN2Cc2cc(F)ccc2F)O1)N[C@@H]1CCN(Cc2ccccc2)C1,3.1,94.7,nt,nt,nt,nt,nt
Cc1noc(C)c1S(=O)(=O)Nc1ccc2c(c1)CC(=O)N([C@H](C)CO)C[C@@H](C)[C@@H](CN(C)Cc1ccc(Oc3ccccc3)cc1)O2,-0.2,65.8,4.1,nt,nt,nt,nt
COCC#Cc1ccc([C@@H]2[C@H](CO)N3CCCCN(Cc4cncnc4)C[C@@H]23)cc1,1.2,?,nt,?,34.0,-2.6,-9.8
CNC[C@@H]1Oc2cc(C#Cc3ccccc3)ccc2S(=O)(=O)N([C@H](C)CO)C[C@H]1C,-3.2,nt,-1.9,nt,nt,nt,nt
C[C@H](CO)N1C[C@H](C)[C@H](CN(C)CC2CCCCC2)OCCCC[C@H](C)Oc2ccc(NC(=O)Nc3ccc(F)cc3)cc2C1=O,0.5,115.5*,5.0,88.6,101.6*,117.7*,102.3*
SMILES,KDM4C inh,T cruzi growth-1,IDH1 mut inh,T cruzi growth-2,T cruzi growth-3,NIH3T3 tox,3T3 cytotox 2
C[C@@H]1CCCCO[C@H](CN(C)Cc2ccc(C(F)(F)F)cc2)[C@@H](C)CN([C@H](C)CO)C(=O)c2cc(NC(=O)Nc3ccc(C(F)(F)F)cc3)ccc2O1,1.2,98.5*,1.2,105.0*,112.1*,-0.3,-1.3
OCCCn1c(-c2ccc(Cl)cc2)cn2c3ccccc3nc12,nt,nt,-1.1,nt,nt,nt,nt
N#C[C@@H]1[C@@H](c2ccc(C#Cc3cccc(F)c3)cc2)[C@H](CO)N1C(=O)C1CCC1,-0.9,99.2*,nt,104.0*,105.2*,14.2,-2.6
C[C@H]1CN([C@@H](C)CO)C(=O)c2cc(C#CC3CCCCC3)cnc2O[C@@H]1CN(C)S(=O)(=O)c1ccc(F)cc1,-0.8,108.4*,0.3,99.7*,91.2,13.2,94.6*
C[C@@H]1CN([C@@H](C)CO)S(=O)(=O)c2ccc(C3=CCCC3)cc2O[C@H]1CN(C)C(=O)c1ccc(F)cc1,-0.3,nt,-0.7,nt,nt,nt,nt
Cc1nnc(SCc2nnnn2-c2ccccc2)[nH]c1=O,nt,nt,2.2,nt,nt,nt,nt
C[C@H]1CCCCO[C@@H](CN(C)C(=O)Nc2ccc(C(F)(F)F)cc2)[C@@H](C)CN([C@@H](C)CO)C(=O)c2cc(N(C)C)ccc2O1,-1.7,?,0.7,103.1*,50.0,-8.2,19.9
N#Cc1ccc(-c2ccc3c(c2)[C@H]2[C@H](CCN2S(=O)(=O)c2cccc(F)c2)[C@H](CO)N3)cc1,-2.1,13.0,nt,nt,nt,nt,nt
COc1cccc(S(=O)(=O)N2CCCCN3[C@H](CO)[C@@H](c4ccc(-c5ccccc5)cc4)[C@@H]3C2)c1,-0.4,64.6,nt,nt,nt,nt,nt
COc1cccc(-c2ccc3c(c2)O[C@H](CN(C)C(=O)C2CCOCC2)[C@@H](C)CN([C@@H](C)CO)S3(=O)=O)c1,2.3,nt,2.5,nt,nt,nt,nt
C[C@H](O)C#Cc1ccc([C@H]2[C@H](CO)N3CCCCN(C(=O)c4cccc(F)c4)C[C@@H]23)cc1,0.5,100.0*,nt,67.0,42.3,18.5,64.5*
Cc1ccc(S(=O)(=O)Nc2ccc3c(c2)CC(=O)N([C@H](C)CO)C[C@H](C)[C@H](CN(C)Cc2ccc4c(c2)OCO4)O3)cc1,-0.9,51.2,0.4,nt,nt,nt,nt
COc1ccc(NC(=O)CNC(=O)c2ccc(C(C)(C)C)cc2)cc1,nt,nt,0.0,nt,nt,nt,nt
CCC(=O)N1CC2(CN(C(=O)CN3CCOCC3)C2)c2c([nH]c3cc(OC)ccc23)[C@@H]1CO,0.7,nt,nt,nt,nt,nt,nt
COc1cc(-c2oc3cc(O)cc(O)c3c(=O)c2OC2OC(CO)C(O)C(O)C2O)ccc1O (centres undefined),nt,nt,-0.5,nt,nt,nt,nt
Cc1ccccc1NC(=O)CN(c1ccc(Br)cc1)S(C)(=O)=O,nt,nt,0.9,nt,nt,nt,nt
